Measured values published in ChEMBL document CHEMBL1629530, “1,5-Benzoxazepines vs 1,5-benzodiazepines. one-pot microwave-assisted synthesis and evaluation for antioxidant activity and lipid peroxidation inhibition” (J Med Chem, 2010).
Calls of active or inactive are those of the source. No cut-off for these calls is given here.

Columns and labels:
[1] = system: Radical scavenging activity; assay: Antioxidant activity assessed as DPPH radical scavenging activity at 100 uM after 20 mins; format: functional
In short: (§1)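 DPPH 0.05 mM in absolute ethanol mixed with an equal volume of compound in DMSO (final 50 and 100 μM). Shaken vigorously, then left to stand 20 or 60 min. At least triplicate; absorbance SD under 10% of mean.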

Glycine max = assay: Inhibition of soybean lipoxygenase at 100 uM by UV absorbance based assay
In short: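 Soybean LOX (1 × 10^-4 w/v in saline, diluted 1:9 with saline) incubated at room temperature with sodium linoleate and compound in DMSO (100 μM). Conversion to 13-hydroperoxylinoleic acid recorded at 234 nm against a standard inhibitor. At least triplicate.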

[2] = system: Radical scavenging activity; assay: Antioxidant activity assessed as DPPH radical scavenging activity at 100 uM after 60 mins; format: functional; in short: as §1
[3] = Inhibition of AAPH-induced linoleic acid lipid peroxidation; format: physicochemical
In short: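 Linoleic acid sodium salt (10 μL of 16 mM) in 0.05 M phosphate buffer pH 7.4, prethermostated at 37 °C. Oxidation started under air at 37 °C with 50 μL of 40 mM AAPH, compounds in DMSO. Conjugated diene hydroperoxide formation followed as rising absorbance at 234 nm; result given as IC50. At least triplicate.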

[4] = system: Radical scavenging activity; assay: Antioxidant activity assessed as DPPH radical scavenging activity at 50 uM after 20 mins; format: functional; in short: as §1
[5] = system: Radical scavenging activity; assay: Antioxidant activity assessed as DPPH radical scavenging activity at 50 uM after 60 mins; format: functional; in short: as §1
Rattus norvegicus [6] = assay: Toxicity in Fisher 344 rat carrageenan-induced inflammation model at 0.2 mmol/kg, ip administered simultaneously with carrageenan; format: organism-based; details: in vivo
Rattus norvegicus [7] = assay: Antiinflammatory activity in Fisher 344 rat assessed as inhibition of carrageenan-induced paw edema at 0.01 mmol/kg, ip administered simultaneously with carrageenan; format: functional; details: Fisher 344, ip
In short: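 Edema induced by intradermal injection of 0.1 mL 2% carrageenin in water into right hind paw of Fisher 344 rats (150-200 g), both sexes, pregnant females excluded, fasted during experiment; 6-15 animals per group. Compound suspended in water with a few drops of Tween 80, given ip. Rats euthanized 3.5 h later. Injected minus uninjected paw weight compared with water-treated controls as % inhibition; mean of two experiments.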

SMILES | Activity [1] [%] | inhibition (Glycine max) | Activity [2] [%] | IC50 [3] [µM] | Activity [4] [%] | Activity [5] [%] | Activity (Rattus norvegicus [6]) | inhibition in vivo at 10 µmol/kg (Rattus norvegicus [7]) [%]
CC(Cc1ccc(O)c(O)c1)C(C)Cc1ccc(O)c(O)c1 (stereo not drawn) | 93 | 84% | 96 |  |  |  |  | 
Cc1ccc(NC(=O)Oc2cccc3c2N=C(c2ccccc2)CC(C)(c2ccccc2)N3)cc1 (stereo not drawn) | 10 | 3% | 9 | 50 |  |  |  | 
CC1(c2ccc(Cl)cc2)CC(c2ccc(Cl)cc2)=Nc2c(N)cccc2O1 (stereo not drawn) | 86 | inactive | 86 | 47.5 | 87 | 86 |  | 
CC1(c2ccc(Cl)cc2)CC(c2ccc(Cl)cc2)=Nc2c(O)cccc2N1 (stereo not drawn) | 54 | inactive | 53 | 2.5 |  |  | Non-toxic | 35
CC1(c2cccc([N+](=O)[O-])c2)CC(c2cccc([N+](=O)[O-])c2)=Nc2c(O)cccc2N1 (stereo not drawn) | 32 | inactive | 32 | 46 |  |  |  | 
COc1cccc(C2=Nc3c(O)cccc3NC(C)(c3cccc(OC)c3)C2)c1 (stereo not drawn) | 27 | 37% | 27 | 60 |  |  |  | 
COc1ccccc1C1=Nc2c(O)cccc2NC(C)(c2ccccc2OC)C1 (stereo not drawn) | 36 | 3% | 36 | 46 |  |  |  | 
COc1ccc2c(c1)c(CC(=O)O)c(C)n2C(=O)c1ccc(Cl)cc1 [INDOMETHACIN] |  |  |  |  |  |  |  | 47
CC1=Nc2c(N)cccc2OC(C)(C)C1 | 86 | 98% | 86 | 70 | 87 | 88 |  | 
Cc1c(C)c2c(c(C)c1O)CCC(C)(C(=O)O)O2 (stereo not drawn) [TROLOX] |  |  |  | 63 |  |  |  | 
CC1=Nc2c(O)cccc2NC(C)(C)C1 | 66 | inactive | 65 | 77 | 44 | 67 |  | 
CC1(C)CC(c2ccccc2)=Nc2ccccc2N1 | 15 | 6% | 14 | 45 |  |  |  | 
CC1(c2ccccc2)CC(c2ccccc2)=Nc2c(O)cccc2N1 (stereo not drawn) | 30 | 28% | 29 | 50 |  |  |  | 
